# Measured values: paper PMC10957407 (Food Chemistry: X, 2024)
# Key:
# [1] = tested on: 1-G12; experiment: icELISA with mAb 1-G12; assay type: binding, Balb/c mice; conditions: for CR: CR%=IC50 6-GG/IC50 test compound x100%
# In short: (§1)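 Ascites-derived mAbs (caprylic acid–ammonium sulfate purified) from female Balb/c mice immunized with hapten–BSA. Plates coated with hapten–OVA in carbonate buffer (0.5 mol L−1, pH 9.6), blocked with 5% skim milk, washed with PBST, and detected with goat anti-mouse IgG-HRP; reaction stopped with 2 mol L−1 H2SO4. Analyte stocks (1 mg/mL, 70% methanol) were diluted in 10% methanol-PBS. IC50 values were fitted, and cross-reactivity was calculated for capsaicinoids, gingerol derivatives and eight other compounds.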
# [2] = tested on: 1-F12; experiment: icELISA with mAb 1-F12; assay type: binding, Balb/c mice; conditions: for CR: CR%=IC50 6-GG/IC50 test compound x100%
# In short: as §1
# [3] = tested on: 1-D6; experiment: icELISA with mAb 1-D6; assay type: binding, Balb/c mice; conditions: for CR: CR%=IC50 6-GG/IC50 test compound x100%
# In short: as §1
# [4] = tested on: 4-AT4; experiment: icELISA with mAb 4-AT4; assay type: binding
# [5] = tested on: 5-D8; experiment: icELISA with mAb 5-D8; assay type: binding
# [6] = tested on: 6-AT6; experiment: icELISA with mAb 6-AT6; assay type: binding
# [7] = tested on: 2-LD2; experiment: icELISA with mAb 2-LD2; assay type: binding
# [8] = tested on: 3-LD3; experiment: icELISA with mAb 3-LD3; assay type: binding
# [9] = tested on: 5-3H1; experiment: icELISA with mAb 5-3H1; assay type: binding
# [10] = mAb 1-D6, specific evaluation (Table 1, Fig. 3C)
# [11] = mAb 1-G12, specific evaluation (Table 1, Fig. 3D)
# [12] = mAb 1-F12, specific evaluation (Table 1, Fig. 3B)
compound,measurement,setting,value
COc1cc(/C=C/C(=O)O)ccc1O [Ferulic acid],CR,[1]; mAb 1-G12,<14.01%
same,CR,[2]; mAb 1-F12,<12.66%
same,IC50,[3]; [10],1927.36 ng/mL
same,CR,[3]; mAb 1-D6,3.07%
"CCCCC[C@H](O)CC(=O)CCc1ccc(O)c(OC)c1 [Hapten 6-GG, 6-gingerol]",IC50,[4]; coating antigen Hapten 1-OVA,4.93 ng/mL
same,IC50,[4]; coating antigen Hapten 2-OVA,>4000 ng/mL
same,IC50,[4]; coating antigen Hapten 3-OVA,>4000 ng/mL
same,IC50,[4]; coating antigen Hapten 4-OVA,>4000 ng/mL
same,IC50,[4]; coating antigen Hapten 5-OVA,481.65 ng/mL
same,IC50,"[1]; coating antigen Hapten 1-OVA, mAb 1-G12",560.59 ng/mL
same,IC50,"[1]; coating antigen Hapten 2-OVA, mAb 1-G12",>4000 ng/mL
same,IC50,"[1]; coating antigen Hapten 3-OVA, mAb 1-G12",>4000 ng/mL
same,IC50,"[1]; coating antigen Hapten 4-OVA, mAb 1-G12",410.84 ng/mL
same,IC50,"[1]; coating antigen Hapten 5-OVA, mAb 1-G12",195.53 ng/mL
same,IC50,"[1]; coating antigen Hapten 6-OVA, mAb 1-G12",284.44 ng/mL
same,IC50,[1]; [11],560.59 ng/mL
same,CR,[1]; mAb 1-G12,100.00%
same,IC50,[5]; coating antigen Hapten 1-OVA,23.28 ng/mL
same,IC50,[5]; coating antigen Hapten 2-OVA,>4000 ng/mL
same,IC50,[5]; coating antigen Hapten 3-OVA,>4000 ng/mL
same,IC50,[5]; coating antigen Hapten 4-OVA,1030.07 ng/mL
same,IC50,[5]; coating antigen Hapten 5-OVA,1036.51 ng/mL
same,IC50,"[2]; coating antigen Hapten 1-OVA, mAb 1-F12",506.23 ng/mL
same,IC50,"[2]; coating antigen Hapten 2-OVA, mAb 1-F12",>4000 ng/mL
same,IC50,"[2]; coating antigen Hapten 3-OVA, mAb 1-F12",>4000 ng/mL
same,IC50,"[2]; coating antigen Hapten 4-OVA, mAb 1-F12",401.26 ng/mL
same,IC50,"[2]; coating antigen Hapten 5-OVA, mAb 1-F12 (optimal combination)",122.83 ng/mL
same,IC50,"[2]; coating antigen Hapten 6-OVA, mAb 1-F12",631.69 ng/mL
same,IC50,[2]; [12],506.23 ng/mL
same,CR,[2]; mAb 1-F12,100.00%
same,IC50,[6]; coating antigen Hapten 1-OVA,>4000 ng/mL
same,IC50,[6]; coating antigen Hapten 2-OVA,>4000 ng/mL
same,IC50,[6]; coating antigen Hapten 3-OVA,>4000 ng/mL
same,IC50,[6]; coating antigen Hapten 4-OVA,>4000 ng/mL
same,IC50,[6]; coating antigen Hapten 5-OVA,425.62 ng/mL
same,IC50,[6]; coating antigen Hapten 6-OVA,>4000 ng/mL
same,IC50,[7]; coating antigen Hapten 1-OVA,24.79 ng/mL
same,IC50,[7]; coating antigen Hapten 2-OVA,1436.16 ng/mL
same,IC50,[7]; coating antigen Hapten 3-OVA,1.78 ng/mL
same,IC50,[7]; coating antigen Hapten 4-OVA,1.01 ng/mL
same,IC50,"[3]; coating antigen Hapten 1-OVA, mAb 1-D6",59.17 ng/mL
same,IC50,"[3]; coating antigen Hapten 2-OVA, mAb 1-D6",1147.33 ng/mL
same,IC50,"[3]; coating antigen Hapten 3-OVA, mAb 1-D6",27.78 ng/mL
same,IC50,"[3]; coating antigen Hapten 4-OVA, mAb 1-D6",297.53 ng/mL
same,IC50,"[3]; coating antigen Hapten 5-OVA, mAb 1-D6",132.86 ng/mL
same,IC50,"[3]; coating antigen Hapten 6-OVA, mAb 1-D6",150.56 ng/mL
same,IC50,[3]; [10],59.17 ng/mL
same,CR,[3]; mAb 1-D6,100.00%
same,IC50,[8]; coating antigen Hapten 2-OVA,1821.65 ng/mL
same,IC50,[8]; coating antigen Hapten 3-OVA,2182.32 ng/mL
same,IC50,[8]; coating antigen Hapten 4-OVA,271.08 ng/mL
same,IC50,[9]; coating antigen Hapten 1-OVA,38.97 ng/mL
same,IC50,[9]; coating antigen Hapten 2-OVA,>4000 ng/mL
same,IC50,[9]; coating antigen Hapten 3-OVA,>4000 ng/mL
same,IC50,[9]; coating antigen Hapten 4-OVA,1062.82 ng/mL
same,IC50,[9]; coating antigen Hapten 5-OVA,670.41 ng/mL
COc1ccc(/C=C/C(=O)O)cc1O [IsoFerulic acid],IC50,[1]; [11],>4000 ng/mL
same,CR,[1]; mAb 1-G12,<14.01%
same,IC50,[2]; [12],>4000 ng/mL
same,CR,[2]; mAb 1-F12,<12.66%
same,IC50,[3]; [10],2128.07 ng/mL
same,CR,[3]; mAb 1-D6,2.78%
COc1cc(/C=C/C(=O)O)ccc1O [Trans-Ferulic acid],IC50,[1]; [11],>4000 ng/mL
same,CR,[1]; mAb 1-G12,<14.01%
same,IC50,[2]; [12],>4000 ng/mL
same,CR,[2]; mAb 1-F12,<12.66%
same,IC50,[3]; [10],>4000 ng/mL
same,CR,[3]; mAb 1-D6,<1.48%
COc1cc(C(=O)O)ccc1O [Vanillic acid],IC50,[1]; [11],>4000 ng/mL
same,CR,[1]; mAb 1-G12,<14.01%
same,IC50,[2]; [12],>4000 ng/mL
same,CR,[2]; mAb 1-F12,<12.66%
same,IC50,[3]; [10],1717.20 ng/mL
same,CR,[3]; mAb 1-D6,3.45%
COc1cc(C=O)ccc1O [Vanillin],IC50,[1]; [11],>4000 ng/mL
same,CR,[1]; mAb 1-G12,<14.01%
same,IC50,[2]; [12],>4000 ng/mL
same,CR,[2]; mAb 1-F12,<12.66%
same,IC50,[3]; [10],1981.61 ng/mL
same,CR,[3]; mAb 1-D6,2.99%
